Tests used:
[1] = molecular target: Rho-associated protein kinase 1 (Homo sapiens, UniProt Q13464); test: Inhibition of ROCK1
[2] = molecular target: T1, RAC-alpha serine/threonine-protein kinase (Homo sapiens, UniProt P31749); test: Inhibition of truncated AKT1
Outline: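 AKT1 construct truncated to lack the PH domain. IC50 measured with ATP at or below its Km. At least two determinations (n ≥ 2).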

[3] = molecular target: T1, RAC-alpha serine/threonine-protein kinase; test: Inhibition of AKT1 in human BT474 cells assessed as phosphorylation of GSK3; format: cell-based, BT-474
[4] = molecular target: T1, RAC-alpha serine/threonine-protein kinase; test: Inhibition of full length AKT1
[5] = Selectivity ratio of IC50 for ROCK1 to IC50 for AKT1

T1 sequence (P31749 whole entry, the tested form may be a part): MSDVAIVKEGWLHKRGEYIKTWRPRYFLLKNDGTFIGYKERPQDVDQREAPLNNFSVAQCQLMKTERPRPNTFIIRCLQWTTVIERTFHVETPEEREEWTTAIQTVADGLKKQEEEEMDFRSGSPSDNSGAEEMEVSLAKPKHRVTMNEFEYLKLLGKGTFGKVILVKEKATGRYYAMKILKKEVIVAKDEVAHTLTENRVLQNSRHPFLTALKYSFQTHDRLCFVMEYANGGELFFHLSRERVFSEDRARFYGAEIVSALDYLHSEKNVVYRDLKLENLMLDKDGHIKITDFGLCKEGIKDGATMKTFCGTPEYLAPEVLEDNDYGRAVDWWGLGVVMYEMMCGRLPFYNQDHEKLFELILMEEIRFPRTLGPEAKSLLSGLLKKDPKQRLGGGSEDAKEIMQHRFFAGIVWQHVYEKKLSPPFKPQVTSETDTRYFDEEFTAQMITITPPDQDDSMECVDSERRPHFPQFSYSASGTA
Chain of Rho-associated protein kinase 1 (Q13464 whole entry, the tested form may be a part): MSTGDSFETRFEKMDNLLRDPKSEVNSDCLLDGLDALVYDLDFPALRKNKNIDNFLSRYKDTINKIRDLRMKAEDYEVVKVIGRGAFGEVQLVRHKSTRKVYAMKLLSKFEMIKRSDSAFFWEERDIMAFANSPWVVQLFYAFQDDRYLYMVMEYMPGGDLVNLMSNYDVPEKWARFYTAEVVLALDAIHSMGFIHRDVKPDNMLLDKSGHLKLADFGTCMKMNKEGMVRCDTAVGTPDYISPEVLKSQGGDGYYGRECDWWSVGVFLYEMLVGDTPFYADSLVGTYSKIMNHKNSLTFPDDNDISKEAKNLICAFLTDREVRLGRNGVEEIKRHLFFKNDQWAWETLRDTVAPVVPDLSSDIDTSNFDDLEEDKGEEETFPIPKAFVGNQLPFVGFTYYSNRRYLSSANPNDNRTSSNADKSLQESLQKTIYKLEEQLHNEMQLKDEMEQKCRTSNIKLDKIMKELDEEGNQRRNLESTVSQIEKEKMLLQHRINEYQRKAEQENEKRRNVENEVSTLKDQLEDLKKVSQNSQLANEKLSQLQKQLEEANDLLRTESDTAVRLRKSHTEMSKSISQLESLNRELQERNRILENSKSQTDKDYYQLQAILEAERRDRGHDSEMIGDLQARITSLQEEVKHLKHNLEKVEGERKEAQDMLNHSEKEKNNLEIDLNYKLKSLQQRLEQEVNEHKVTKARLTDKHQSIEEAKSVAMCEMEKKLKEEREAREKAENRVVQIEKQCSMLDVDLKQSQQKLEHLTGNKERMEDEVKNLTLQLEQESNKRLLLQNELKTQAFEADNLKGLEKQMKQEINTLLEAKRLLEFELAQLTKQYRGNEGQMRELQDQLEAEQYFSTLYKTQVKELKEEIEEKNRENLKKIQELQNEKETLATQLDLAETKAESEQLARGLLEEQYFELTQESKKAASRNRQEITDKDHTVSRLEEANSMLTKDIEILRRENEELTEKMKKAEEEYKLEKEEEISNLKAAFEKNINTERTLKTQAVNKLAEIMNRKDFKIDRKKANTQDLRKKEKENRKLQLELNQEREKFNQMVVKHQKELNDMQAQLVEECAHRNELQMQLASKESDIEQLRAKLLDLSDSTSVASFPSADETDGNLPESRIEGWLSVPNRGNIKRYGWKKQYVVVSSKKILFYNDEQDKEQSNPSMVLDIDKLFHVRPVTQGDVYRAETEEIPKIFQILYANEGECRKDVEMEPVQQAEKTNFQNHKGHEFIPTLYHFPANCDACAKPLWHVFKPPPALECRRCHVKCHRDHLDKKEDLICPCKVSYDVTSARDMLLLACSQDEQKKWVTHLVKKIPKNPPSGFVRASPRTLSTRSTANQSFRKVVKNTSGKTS

Row | SMILES | IC50 [1] | IC50 [2] | IC50 [3] | IC50 [4] | Ratio IC50 [5]
1 | Cc1n[nH]c2ccc(-c3cc(OC[C@@H](N)Cc4ccccc4)cnc3-c3ccco3)cc12 | 1.29 µM | 0.79 µM |  |  | 
2 | Cc1n[nH]c2ccc(-c3cc(OC[C@@H](N)Cc4c[nH]c5cc(F)ccc45)cnc3-c3ccoc3)cc12 |  |  | 0.22 µM | 0.0008 µM | 
3 | Cc1n[nH]c2ccc(-c3cc(OC[C@@H](N)Cc4ccccc4)cnc3C#CCCO)cc12 | > 10 µM |  |  | 0.72 µM | 
4 | Cc1n[nH]c2ccc(-c3cc(OC[C@@H](N)Cc4ccccc4)cnc3-c3ccsc3)cc12 | 6 µM |  |  | 0.05 µM | 
5 | Cc1occc1-c1ncc(OC[C@@H](N)Cc2c[nH]c3ccccc23)cc1-c1ccc2[nH]nc(C)c2c1 |  |  | 0.084 µM | 0.0008 µM | 
6 | Cc1n[nH]c2ccc(-c3cc(OC[C@@H](N)Cc4c[nH]c5ncccc45)cnc3-c3ccoc3)cc12 |  |  | 0.93 µM | 0.008 µM | 
7 | Cc1n[nH]c2ccc(-c3cc(OC[C@@H](N)Cc4c[nH]c5ccncc45)cnc3-c3ccoc3)cc12 |  |  | 6.8 µM | 0.013 µM | 
8 | Cc1n[nH]c2ccc(-c3cc(OC[C@@H](N)Cc4ccccc4)cnc3-c3cccc(O)c3)cc12 | > 10 µM |  |  | 0.079 µM | 
9 | Cc1n[nH]c2ccc(-c3cc(OC[C@@H](N)Cc4ccccc4)cnc3-c3ccoc3)cc12 | 5.2 µM |  |  | 0.01 µM | 
10 | Cc1n[nH]c2ccc(-c3cc(OC[C@@H](N)Cc4ccccc4)cnc3-c3cccs3)cc12 | 2.5 µM |  |  | 0.079 µM | 
11 | Cc1n[nH]c2ccc(-c3cc(OC[C@@H](N)Cc4ccccc4)cnc3-c3cc(Cl)ccc3O)cc12 | 7.6 µM |  |  | 0.003 µM | > 2000
12 | Cc1n[nH]c2ccc(-c3cc(OC[C@@H](N)Cc4ccccc4)cnc3-c3ccc[nH]3)cc12 | > 10 µM |  |  | 0.015 µM | 
13 | Cc1n[nH]c2ccc(-c3cc(OC[C@@H](N)Cc4ccccc4)cnc3-c3ccc(O)cc3)cc12 | 1.4 µM |  |  | 0.5 µM | 
14 | Cc1n[nH]c2ccc(-c3cc(OC[C@@H](N)Cc4ccccc4)cnc3-c3ccccc3)cc12 | > 10 µM |  |  | 0.05 µM | > 200
15 | Cc1n[nH]c2ccc(-c3cc(OC[C@@H](N)Cc4c[nH]c5ccccc45)cnc3-c3ccoc3)cc12 |  |  | 0.5 µM |  | 
16 | Cc1n[nH]c2ccc(-c3cc(OC[C@@H](N)Cc4ccccc4)cnc3C#CC(C)(C)O)cc12 | > 10 µM | 10.5 µM |  |  | 
17 | Cc1n[nH]c2ccc(-c3cc(OC[C@@H](N)Cc4c[nH]c5ccc(F)cc45)cnc3-c3ccoc3)cc12 |  |  | 0.36 µM | 0.001 µM | 
18 | Cc1n[nH]c2ccc(-c3cc(OC[C@@H](N)Cc4ccccc4)cnc3-c3cc(F)cc(F)c3O)cc12 | > 10 µM |  |  | 0.063 µM | 
19 | Cc1n[nH]c2ccc(-c3cc(OC[C@@H](N)Cc4c[nH]c5c(F)cccc45)cnc3-c3ccoc3)cc12 |  |  | 0.26 µM | 0.001 µM | 
20 | COc1ccccc1-c1ncc(OC[C@@H](N)Cc2ccccc2)cc1-c1ccc2[nH]nc(C)c2c1 | > 10 µM |  |  | 0.1 µM | 
21 | Cc1n[nH]c2ccc(-c3cc(OC[C@@H](N)Cc4c[nH]c5cccnc45)cnc3-c3ccoc3)cc12 |  |  | 4.3 µM | 0.01 µM | 
22 | Cc1n[nH]c2ccc(-c3cc(OC[C@@H](N)Cc4ccccc4)cnc3-c3ccccc3O)cc12 | 9.5 µM |  |  | 0.015 µM | 
23 | Cc1n[nH]c2ccc(-c3cc(OC[C@@H](N)Cc4ccccc4)cnc3-c3cc(F)ccc3O)cc12 | 9.8 µM | 0.01 µM |  |  | 

— ChEMBL document CHEMBL1153241, “2,3,5-Trisubstituted pyridines as selective AKT inhibitors-Part I: Substitution at 2-position of the core pyridine for ROCK1 selectivity” (Bioorg Med Chem Lett, 2010)
